Results reported in ChEMBL document CHEMBL1926589, “2-Anilinonicotinyl linked 2-aminobenzothiazoles and [1,2,4]triazolo[1,5-b] [1,2,4]benzothiadiazine conjugates as potential mitochondrial apoptotic inducers” (Bioorg Med Chem, 2011).
Activity calls are given as the source filed them. No cut-off for these calls is given here.

Tests used:
HL-60 [1] = test: Induction of apoptosis in human HL60 cells assessed as early apoptotic cells at 1 uM after 24 hrs using Annexin V-FITC and propidium iodide staining by flow cytometry relative to control; type: functional
Summary of the method: (§1)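 HL-60 cells (1 x 10^5 per 1.5 mL) treated 24 h, washed twice in PBS and stained in binding buffer with annexin V-FITC and PI. Flow cytometry with FITC in FL-1 (530 nm) and PI in FL-2 (585 nm), using quadrant statistics: lower right taken as apoptotic, upper right as post-apoptotic necrotic. Representative of three independent experiments.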

HL-60 [2] = test: Induction of apoptosis in human HL60 cells assessed as non-viable necrotic cells at 1 uM after 24 hrs using Annexin V-FITC and propidium iodide staining by flow cytometry relative to control; type: functional; summary of the method: as §1
HL-60 [3] = test: Induction of apoptosis in human HL60 cells assessed as late apoptotic cells at 1 uM after 24 hrs using Annexin V-FITC and propidium iodide staining by flow cytometry relative to control; type: functional; summary of the method: as §1
OVCAR-5 = test: Growth inhibition of human OVCAR5 cells at 10 uM by sulforhodamine B assay; type: functional; conditions: read-out: GI
Summary of the method: (§2)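 Single-dose 10 µM screen by sulforhodamine B assay, reported as percent inhibition of cell proliferation. Cells grown in medium with 10% heat-inactivated FBS at 37 °C, 5% CO2, and treated at about 70% confluence or in log phase. Compounds dissolved in DMSO; controls received vehicle (<0.5% v/v).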

SiHa [4] = test: Growth inhibition of human SiHa cells after 48 hrs by MTT assay; type: functional, cell-based
HL-60 [5] = test: Induction of apoptosis in human HL60 cells assessed as caspase3 activation using DEVD-AFC as substrate at 1 uM after 24 hrs by fluorimetry relative to control; type: functional
Summary of the method: (§3)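 HL-60 cells (2 x 10^6) treated 24 h, washed and lysed. Caspase-3, -8 and -9 activities in lysates measured fluorometrically with a commercial caspase fluorescent assay kit. Two independent experiments, each in duplicate.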

HL-60 [6] = test: Inhibition of survivin expression in human HL60 cells at 1 uM after 24 hrs by Western blotting; type: functional, cell-based
Summary of the method: (§4)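 HL-60 cells treated 24 h and lysed in RIPA buffer on ice; protein measured by Bradford against a BSA standard. 50 µg resolved by SDS-PAGE and transferred to PVDF, blocked in 5% milk/TBST, then primary antibodies 1:1000 for 2 h and HRP secondary 1:1000 for 1 h. ECL detection with β-actin as loading control; bands quantified by densitometry.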

[7] = Therapeutic ratio of IC50 for african green monkey CV1 cells to IC50 for human HL60 cells; type: ADME, cell-based, HL-60; conditions: CV1 cells and HL60 cells, read-out: Ratio IC50
SiHa [8] = test: Induction of apoptosis in human SiHa cells assessed as DNA ladder formation at 10 uM after 24 hrs by agarose gel electrophoresis; type: functional, cell-based
Summary of the method: (§5)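 Cells treated 24 h, then 2 x 10^6 cells lysed (Triton X-100 buffer, pH 8.0) with RNase at 37 °C for 90 min and proteinase-K at 50 °C for 1 h. DNA phenol/chloroform-extracted and ethanol-precipitated, then run on 1.8% agarose at 50 V for 1.5 h in TAE. Ladders viewed under UV.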

SW-620 = test: Growth inhibition of human SW620 cells at 10 uM by sulforhodamine B assay; type: functional; conditions: read-out: GI; summary of the method: as §2
HEp-2 = test: Growth inhibition of human Hep2 cells at 10 uM by sulforhodamine B assay; type: functional; conditions: read-out: GI; summary of the method: as §2
DU-145 = test: Growth inhibition of human DU145 cells at 10 uM by sulforhodamine B assay; type: functional; conditions: read-out: GI; summary of the method: as §2
HeLa = test: Induction of apoptosis in human HeLa cells assessed as DNA ladder formation at 10 uM after 24 hrs by agarose gel electrophoresis; type: functional, cell-based; summary of the method: as §5
SK-N-SH = test: Growth inhibition of human SK-N-SH cells at 10 uM by sulforhodamine B assay; type: functional; conditions: read-out: GI; summary of the method: as §2
A549 = test: Growth inhibition of human A549 cells at 10 uM by sulforhodamine B assay; type: functional; conditions: read-out: GI; summary of the method: as §2
HL-60 [9] = test: Induction of apoptosis in human HL60 cells assessed as caspase9 activation using LEHD-AMC as substrate at 1 uM after 24 hrs by fluorimetry relative to control; type: functional; summary of the method: as §3
HL-60 [10] = test: Growth inhibition of human HL60 cells after 48 hrs by MTT assay; type: functional, cell-based; conditions: HL-60, 48 h
HL-60 [11] = test: Inhibition of Bcl-2 expression in human HL60 cells at 1 uM after 24 hrs by Western blotting; type: functional, cell-based; summary of the method: as §4
HL-60 [12] = test: Induction of apoptosis in human HL60 cells assessed as DNA ladder formation at 1 uM after 24 hrs by agarose gel electrophoresis; type: functional, cell-based; summary of the method: as §5
[13] = Growth inhibition of human 502713 cells at 10 uM by sulforhodamine B assay; type: functional; conditions: read-out: GI; summary of the method: as §2
CV-1 = test: Growth inhibition of african green monkey CV1 cells after 48 hrs by MTT assay; type: cell-based; conditions: Chlorocebus aethiops, CV-1, 48 h
SiHa [14] = test: Growth inhibition of human SiHa cells at 10 uM by sulforhodamine B assay; type: functional; conditions: read-out: GI; summary of the method: as §2
HL-60 [15] = test: Cell cycle arrest in human HL60 cells assessed as accumulation at sub-G0 phase measuring DNA damage at 1 uM after 24 hrs using propidium iodide staining by flow cytometry (reference value: 1%); type: functional
Summary of the method: (§6)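 HL-60 cells (1 x 10^5 per 1.5 mL) treated 24 h, then fixed in 70% cold ethanol at −20 °C overnight. RNase digestion (400 µg/ml) at 37 °C for 45 min, then propidium iodide (10 µg/ml) for 30 min. Flow cytometry on 10,000 events, FL2-A vs FL2-W, with doublet discrimination. Sub-G0 (hypodiploid) peak taken as apoptotic cells. Mean ± SD of three independent experiments.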

HL-60 [16] = test: Cell cycle arrest in human HL60 cells assessed as accumulation at G1 phase at 1 uM after 24 hrs using propidium iodide staining by flow cytometry; type: functional, cell-based; summary of the method: as §6
IMR-32 = test: Growth inhibition of human IMR32 cells at 10 uM by sulforhodamine B assay; type: functional; conditions: read-out: GI; summary of the method: as §2
HL-60 [17] = test: Induction of NO production in human HL60 cells at 1 uM after 24 hrs using DAF-2DA fluorescent dye based flow cytometric analysis; type: functional, cell-based
Summary of the method: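 HL-60 cells (1 x 10^5 per 1.5 mL) preloaded 30 min with 10 µM DAF-2-DA before treatment. After 24 h exposure, cells were washed and read by flow cytometry in FL-1 as NO-positive population. Mean ± SD of three independent experiments.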

HL-60 [18] = test: Induction of apoptosis in human HL60 cells assessed as PARP cleavage at 1 uM after 24 hrs by Western blotting; type: functional, cell-based; summary of the method: as §4
HL-60 [19] = test: Inhibition of NF-kappaB expression in human HL60 cells at 1 uM after 24 hrs by Western blotting; type: functional, cell-based; summary of the method: as §4
HL-60 [20] = test: Cell cycle arrest in human HL60 cells assessed as accumulation at S phase at 1 uM after 24 hrs using propidium iodide staining by flow cytometry; type: functional, cell-based; summary of the method: as §6
HCT-15 = test: Growth inhibition of human HCT15 cells at 10 uM by sulforhodamine B assay; type: functional; conditions: read-out: GI; summary of the method: as §2
HL-60 [21] = test: Induction of apoptosis in human HL60 cells assessed as caspase8 activation using IETD-AFC as substrate at 1 uM after 24 hrs by fluorimetry relative to control; type: functional; summary of the method: as §3
HL-60 [22] = test: Cell cycle arrest in human HL60 cells assessed as accumulation at G2/M phase at 1 uM after 24 hrs using propidium iodide staining by flow cytometry; type: functional, cell-based; summary of the method: as §6
HL-60 [23] = test: Induction of apoptosis in human HL60 cells assessed as DNA ladder formation at 10 uM after 24 hrs by agarose gel electrophoresis; type: functional, cell-based; summary of the method: as §5
HL-60 [24] = test: Induction of apoptosis in human HL60 cells assessed as increase of reactive oxygen species level at 1 uM after 24 hrs using DCFH-DA fluorescent dye based flow cytometric analysis relative to control; type: functional
Summary of the method: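 HL-60 cells (1 x 10^5 per 1.5 mL) treated 24 h, then loaded with 10 µM H2DCFDA for 30 min at 37 °C. Washed twice in PBS and read in FL-1 (530 nm). Percentage of DCF-positive cells determined; mean ± SD of three experiments.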

HL-60 [25] = test: Induction of apoptosis in human HL60 cells assessed as decrease in mitochondrial membrane potential at 1 uM after 24 hrs using rhodamine 123 staining by flow cytometry; type: functional
Summary of the method: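 HL-60 cells (1 x 10^5 per 1.5 mL) treated 24 h, then stained with rhodamine-123 (5 µg/mL final) for 1 h. Washed, and propidium iodide (5 µg/mL) added just before reading. FL-1 fluorescence from 10,000 events; percentage of low Rh-123 cells taken as loss of membrane potential. Mean ± SD, n=3.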

Row | Structure (SMILES) | Activity (HL-60 [1]) [%] | Activity (HL-60 [2]) [%] | Activity (HL-60 [3]) [%] | inhibition of growth at 10 µM (OVCAR-5) [%] | IC50 (SiHa [4]) [µM] | Activity (HL-60 [5]) | selectivity ratio [7] | Activity (SiHa [8]) | inhibition of growth at 10 µM (SW-620) [%] | inhibition of growth at 10 µM (HEp-2) [%] | inhibition of growth at 10 µM (DU-145) [%] | Activity (HeLa) | inhibition of growth at 10 µM (SK-N-SH) [%] | inhibition of growth at 10 µM (A549) [%] | IC50 (HL-60 [10]) [µM] | inhibition of growth at 10 µM [13] [%] | IC50 (CV-1) [µM] | inhibition of growth at 10 µM (SiHa [14]) [%] | inhibition of growth at 10 µM (IMR-32) [%] | inhibition of growth at 10 µM (HCT-15) [%] | further results
1 | CC[C@@]1(O)C(=O)OCc2c1cc1n(c2=O)Cc2cc3ccccc3nc2-1 [CAMPTOTHECIN] | 17 | 52 | 11 | – | – | – | – | – | – | – | – | – | – | – | – | – | – | – | – | – | –
2 | CN1c2ccccc2S(=O)(=O)n2nc(-c3cccnc3Nc3ccc(Cl)cc3Cl)nc21 | 7 | 13 | 3 | 23 | > 50 | inactive | > 156 | inactive | 62 | 0 | 11 | inactive | 16 | 15 | 0.64 | 49 | > 100 | 13 | 47 | 27 | inhibition (HL-60 [6]): Active; Activity (HL-60 [9]): inactive; inhibition (HL-60 [11]): inactive; Activity (HL-60 [12]): Active; Activity (HL-60 [15]): 20%; Activity (HL-60 [16]): inactive; Activity (HL-60 [17]): inactive; Activity (HL-60 [18]): Active; inhibition (HL-60 [19]): inactive; Activity (HL-60 [20]): inactive; Activity (HL-60 [21]): inactive; Activity (HL-60 [22]): inactive; Activity (HL-60 [23]): Active; Activity (HL-60 [24]): inactive
3 | O=C(Nc1nc2ccc([N+](=O)[O-])cc2s1)c1cccnc1Nc1ccccc1 | 13 | 42 | 7 | 50 | 28 | inactive | 120 | inactive | 65 | 26 | 52 | inactive | 48 | 31 | 0.58 | 63 | 70 | 53 | 45 | 66 | Activity (HL-60 [25]): Active; Activity (HL-60 [9]): inactive; inhibition (HL-60 [11]): inactive; Activity (HL-60 [12]): Active; Activity (HL-60 [15]): 24%; Activity (HL-60 [16]): inactive; Activity (HL-60 [17]): inactive; Activity (HL-60 [18]): Active; inhibition (HL-60 [19]): inactive; Activity (HL-60 [20]): inactive; Activity (HL-60 [21]): inactive; Activity (HL-60 [22]): inactive; Activity (HL-60 [23]): Active; Activity (HL-60 [24]): 31%
4 | O=C(Nc1nc2ccc([N+](=O)[O-])cc2s1)c1cccnc1Nc1ccc(Cl)cc1 | – | – | – | 26 | > 50 | – | 2 | – | 65 | 69 | 52 | – | 48 | 83 | 0.4 | 63 | 0.8 | 53 | 45 | 66 | –
5 | COc1ccc(Nc2ncccc2C(=O)Nc2nc3ccc([N+](=O)[O-])cc3s2)cc1 | 7 | 14 | 3 | 52 | 28 | inactive | 14 | inactive | 64 | 5 | 32 | inactive | 64 | 3 | 0.7 | 59 | 10 | 66 | 55 | 47 | Activity (HL-60 [9]): inactive; inhibition (HL-60 [11]): inactive; Activity (HL-60 [12]): Active; Activity (HL-60 [15]): 22%; Activity (HL-60 [16]): inactive; Activity (HL-60 [17]): inactive; Activity (HL-60 [18]): Active; inhibition (HL-60 [19]): inactive; Activity (HL-60 [20]): inactive; Activity (HL-60 [21]): inactive; Activity (HL-60 [22]): inactive; Activity (HL-60 [23]): Active; Activity (HL-60 [24]): 44%
6 | O=S1(=O)c2ccccc2N(c2ccccc2)c2nc(-c3cccnc3Nc3ccc(Cl)cc3)nn21 | – | – | – | 1 | – | – | – | – | 68 | 57 | 6 | – | 27 | 46 | – | 18 | – | 30 | 31 | 0 | –
